The values that follow come from ChEMBL document CHEMBL2203249, “Optimization of a small tropomyosin-related kinase B (TrkB) agonist 7,8-dihydroxyflavone active in mouse models of depression” (J Med Chem, 2012).

Active and inactive are the calls of the source. The calls are words filed in the database; no cut-off is given here.

In data set [1] the test system is Mus musculus. The data set is described as follows: Bioavailability in mouse at 10 mg/kg by HPLC analysis. The settings on record: in vivo. Format: ADME, organism-based. The gist of the method:
(§1)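 Mice of 20–30 g, 6–8 weeks old, dosed i.v. or orally. Blood was drawn at 3, 10, 30, 60, 120, 240, 360 and 480 min into lithium-heparin tubes, spun at 2500 × g for 15 min at 4°C within 1 h and stored at −20°C. Plasma was analysed by HPLC, 3 mice per time point. AUC was calculated by the linear/log trapezoidal method.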

Data set [2] has as its target T1, CYP3A4 (Homo sapiens, UniProt P08684). The data set can be described thus: Inhibition of CYP3A4 at 3 uM using testosterone substrate. Format: ADME. The settings on record: probe testosterone.
A short description of data set [3]: Tmax in mouse at 10 mg/kg, po by HPLC analysis. The arrangement: dose 10 mg/kg, route oral. Conditions: in vivo. Format: ADME, organism-based. The gist of the method: (§2)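 Mice (20–30 g, 6–8 weeks old) were dosed i.v. or orally. Blood was drawn into lithium-heparin tubes at 3, 10, 30, 60, 120, 240, 360 and 480 min, with 3 mice per time point. Plasma was separated at 2500 × g for 15 min at 4°C within 1 h and stored at −20°C. Samples were analysed by HPLC, and AUC was calculated by the linear/log trapezoidal method.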

The nature of data set [4]: Volume of distribution in mouse at 3 mg/kg, iv by HPLC analysis. Format: ADME, organism-based. More on the design: dose 3 mg/kg, route intravenous. Conditions: in vivo, read-out: Vz. The method, boiled down:
as §2

Data set [5] is described as follows: Elimination half life in mouse at 10 mg/kg, po by HPLC analysis. Type of data set: ADME, organism-based. More on the design: dose 10 mg/kg, route oral. Conditions: in vivo, read-out: beta t1/2. The method, boiled down:
as §1

Data set [6] in a line: Cmax in mouse at 10 mg/kg, po by HPLC analysis. Format: ADME, organism-based. The arrangement: dose 10 mg/kg, route oral. The settings on record: in vivo. The gist of the method:
as §1

Data set [7] is described as follows: AUC (infinity) in mouse at 3 mg/kg, iv by HPLC analysis. Type of data set: ADME, organism-based. The arrangement: time infinity, dose 3 mg/kg, route intravenous. The settings on record: plasma. The method, boiled down: as §1
Data set [8] has as its system Mus musculus. The data set can be described thus: Agonist activity at TrkB receptor in C57BL/J6 mouse brain assessed as Akt phosphorylation at serine 473 in hippocampus at 1 mg/kg, po after 2 hrs by immunoblotting analysis. Type of data set: functional, organism-based. The arrangement: dose 1 mg/kg. The method, boiled down:
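Hippocampus from male C57BL/6J mice was taken 2 h after a single 1 mg/kg oral dose. Brain was homogenised and ultracentrifuged, and 40 μg supernatant was immunoblotted for p-TrkB, p-Akt and p-MAPK.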
On the technique in general: In western blotting, separated proteins are transferred to a membrane and probed.

A short description of data set [9]: AUC (infinity) in mouse at 10 mg/kg, po by HPLC analysis. Format: ADME, organism-based. More on the design: time infinity, dose 10 mg/kg, route oral. Conditions: plasma. The gist of the method:
as §1

Data set [10] deals with Mus musculus. The data set can be described thus: Antidepressant activity in C57BL/J6 mouse assessed as reduction of immobility at 2.5 mg/kg, po administered qd for 21 days recorded in last 4 mins by forced swim test. Format: functional. More on the design: scale not given: the % may be the effect or the level left. The gist of the method: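 Male C57BL/6J mice, 2–3 months old, were gavaged daily for 21 days with drug (5 or 2.5 mg/kg) or saline and adapted to the test room for 2 days. With no preswim, each mouse was placed for 6 min in a 16-cm cylinder of 24 °C water, 14 cm deep. Immobility in the last 4 min was scored blind and compared by unpaired t-test (n=6 or 8).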

A short description of data set [11]: AUC last in mouse at 3 mg/kg, iv by HPLC analysis. Type of data set: ADME, organism-based. More on the design: time 0 - last, dose 3 mg/kg, route intravenous. Conditions: plasma. The gist of the method: as §1
For data set [12], the species on record is Mus musculus. The data set is described as follows: Agonist activity at TrkB receptor in C57BL/J6 mouse brain assessed as TrkB phosphorylation at tyrosine 706 in hippocampus at […] by immunoblotting analysis. Format: functional, organism-based.
Data set [13] deals with HepG2. The data set can be described thus: Cytotoxicity against human HepG2 cells assessed as cell death upto 100 uM after 24 hrs by LDH assay. Conditions: hepg2, 24 h. Format: cell-based. The method, boiled down: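 HepG2 cells were exposed to a range of concentrations up to 100 μM for 24 h, and cytotoxicity was measured by LDH release. n=3.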
The target of data set [14] is T1, CYP3A4. The data set can be described thus: Inhibition of CYP3A4 at 30 uM using modazolam substrate. The settings on record: probe midazolam (printed: modazolam). Format: ADME.
The subject of data set [15] is Mus musculus. The data set is described as follows: Antidepressant activity in C57BL/J6 mouse assessed as reduction of immobility at 2.5 mg/kg, po administered qd for 21 days by tail suspension test. Format: functional, organism-based. More on the design: dose 2.5 mg/kg. The gist of the method: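 Male C57BL/6J mice were gavaged once daily for 21 days with 2.5 mg/kg or saline vehicle, then tested for immobility during tail suspension. n=8, Student's t-test.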

The nature of data set [16]: Drug recovery in human plasma at 5 uM. Format: ADME, cell-free. The settings on record: read-out: Drug uptake. The method, boiled down:
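Human plasma protein binding was tested at 5 μM, reporting fraction unbound, fraction bound and recovery. The assay was run by a contract lab.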

A further data set deals with T2, CYP1A2 (Homo sapiens, UniProt P05177).
T2 sequence (P05177 whole entry): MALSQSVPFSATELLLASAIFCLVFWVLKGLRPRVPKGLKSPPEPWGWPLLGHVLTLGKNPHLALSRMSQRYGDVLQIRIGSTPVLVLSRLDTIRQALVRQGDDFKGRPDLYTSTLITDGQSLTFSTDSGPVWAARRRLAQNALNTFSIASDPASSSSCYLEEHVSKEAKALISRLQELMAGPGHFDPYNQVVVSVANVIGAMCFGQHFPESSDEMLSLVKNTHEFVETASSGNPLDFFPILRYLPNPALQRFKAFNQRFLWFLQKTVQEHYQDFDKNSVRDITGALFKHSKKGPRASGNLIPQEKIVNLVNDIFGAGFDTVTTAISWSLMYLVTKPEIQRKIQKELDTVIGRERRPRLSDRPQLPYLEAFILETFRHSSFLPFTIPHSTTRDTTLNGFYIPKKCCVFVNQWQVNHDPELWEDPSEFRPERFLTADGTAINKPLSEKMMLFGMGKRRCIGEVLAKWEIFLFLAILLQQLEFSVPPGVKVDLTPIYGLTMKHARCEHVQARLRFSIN
The data set can be described thus: Inhibition of CYP1A2 at 3 uM. Type of data set: ADME. The method, boiled down: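 CYP inhibition was tested at 3 and 30 μM and reported as percent inhibition. The assay was run by a contract lab.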

Data set [17] can be described thus: Volume of distribution at steady state in mouse at 3 mg/kg, iv by HPLC analysis. The arrangement: dose 3 mg/kg, route intravenous. Conditions: in vivo, read-out: Vdss. Type of data set: ADME, organism-based. The method, boiled down:
as §2

For data set [18], the target named is Voltage-gated inwardly rectifying potassium channel KCNH2 (Homo sapiens, UniProt Q12809). The data set can be described thus: Inhibition of human ERG.
The subject of data set [19] is HepG2. The data set is described as follows: Genotoxicity in human HepG2 cells assessed as induction of DNA lesion at 100 uM after 24 hrs by comet assay. Type of data set: toxicity, cell-based. The settings on record: hepg2, 24 h. The method, boiled down: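 HepG2 cells were exposed to 100 μM for 24 h, with etoposide as positive control. Cells were embedded in agarose, lysed 2 h at 4°C at pH 10, unwound 40 min in alkali at pH >13 and electrophoresed at 25 V for 30 min at 4°C. After ethidium bromide staining, comet-tail nuclei were counted in >100 cells per field. Three independent experiments, one-way ANOVA.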

Data set [20] is described as follows: Total body clearance in mouse at 3 mg/kg, iv by HPLC analysis. Format: ADME, organism-based. The arrangement: dose 3 mg/kg, route intravenous. The settings on record: in vivo. The method, boiled down: as §2
A short description of data set [21]: AUC last in mouse at 10 mg/kg, po by HPLC analysis. The arrangement: time 0 - last, dose 10 mg/kg, route oral. The settings on record: plasma. Type of data set: ADME, organism-based. The method, boiled down:
as §1

A short description of data set [22]: Elimination half life in mouse at 3 mg/kg, iv by HPLC analysis. Type of data set: ADME, organism-based. The arrangement: dose 3 mg/kg, route intravenous. Conditions: in vivo, read-out: beta t1/2. The method, boiled down: as §1

T1 sequence (P08684 whole entry): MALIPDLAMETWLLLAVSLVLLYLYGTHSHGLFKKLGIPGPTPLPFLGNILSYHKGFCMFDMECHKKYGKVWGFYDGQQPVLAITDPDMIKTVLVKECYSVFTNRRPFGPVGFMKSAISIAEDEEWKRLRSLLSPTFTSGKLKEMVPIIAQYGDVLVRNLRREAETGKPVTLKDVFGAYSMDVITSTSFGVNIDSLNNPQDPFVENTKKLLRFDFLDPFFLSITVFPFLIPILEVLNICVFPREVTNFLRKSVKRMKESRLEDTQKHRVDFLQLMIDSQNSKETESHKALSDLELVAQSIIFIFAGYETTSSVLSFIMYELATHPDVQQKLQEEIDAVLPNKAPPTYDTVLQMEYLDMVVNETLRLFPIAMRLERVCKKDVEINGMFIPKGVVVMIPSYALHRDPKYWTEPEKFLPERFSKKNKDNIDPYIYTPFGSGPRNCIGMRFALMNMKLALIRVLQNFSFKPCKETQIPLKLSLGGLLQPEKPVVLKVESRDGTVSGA
Voltage-gated inwardly rectifying potassium channel KCNH2, sequence (Q12809 whole entry): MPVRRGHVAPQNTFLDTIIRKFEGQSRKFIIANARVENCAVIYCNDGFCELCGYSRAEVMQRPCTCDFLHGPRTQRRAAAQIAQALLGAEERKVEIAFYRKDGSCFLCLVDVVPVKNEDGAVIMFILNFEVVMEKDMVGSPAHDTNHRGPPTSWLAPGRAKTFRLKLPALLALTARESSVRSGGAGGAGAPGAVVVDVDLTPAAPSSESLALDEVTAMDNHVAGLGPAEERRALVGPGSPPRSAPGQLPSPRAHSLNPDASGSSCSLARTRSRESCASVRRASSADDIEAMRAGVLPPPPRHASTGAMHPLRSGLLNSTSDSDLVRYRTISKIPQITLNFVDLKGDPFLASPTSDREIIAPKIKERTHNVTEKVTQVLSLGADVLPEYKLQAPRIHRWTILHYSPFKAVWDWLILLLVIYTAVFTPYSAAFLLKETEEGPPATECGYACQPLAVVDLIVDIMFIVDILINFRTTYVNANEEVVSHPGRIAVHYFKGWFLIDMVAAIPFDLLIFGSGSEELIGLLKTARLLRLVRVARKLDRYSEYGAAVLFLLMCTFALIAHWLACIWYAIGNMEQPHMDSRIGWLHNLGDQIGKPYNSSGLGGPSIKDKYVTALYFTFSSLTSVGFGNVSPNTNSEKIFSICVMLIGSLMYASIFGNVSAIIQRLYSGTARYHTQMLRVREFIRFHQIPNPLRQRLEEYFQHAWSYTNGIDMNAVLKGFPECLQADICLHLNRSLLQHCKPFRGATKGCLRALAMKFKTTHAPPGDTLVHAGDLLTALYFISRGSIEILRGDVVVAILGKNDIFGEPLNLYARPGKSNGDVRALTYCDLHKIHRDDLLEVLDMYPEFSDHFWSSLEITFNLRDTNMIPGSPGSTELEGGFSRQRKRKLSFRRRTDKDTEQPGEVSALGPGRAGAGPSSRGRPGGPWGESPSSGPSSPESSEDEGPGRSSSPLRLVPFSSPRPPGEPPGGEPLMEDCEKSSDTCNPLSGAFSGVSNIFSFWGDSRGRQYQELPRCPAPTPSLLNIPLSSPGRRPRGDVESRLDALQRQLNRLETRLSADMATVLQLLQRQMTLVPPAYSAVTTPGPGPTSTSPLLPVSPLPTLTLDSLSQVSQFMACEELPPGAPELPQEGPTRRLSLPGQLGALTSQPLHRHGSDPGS

In the data set on Mus musculus [1], `Cc1nc2ccc3c(=O)cc(-c4ccc(N5CCCC5)cc4)oc3c2[nH]1` showed an F of 2%. In addition, the inhibition at 3 µM was found to be 4.5% at CYP3A4 [2] and 27.3% against CYP1A2. Further, the Tmax in data set [3] is 2 h. Moreover, the Vd was determined as 23.1 L/kg in data set [4] and 10 L/kg in [17]. For the same compound, the figures for the half-life in data set [5] and in data set [22] were 0.967 h and 1.72 h, respectively. Besides, in data set [6], the Cmax was 7 ng/mL. Also, the AUC(0-inf) was 0.32 µg·h/mL in data set [7] and 0.0215 µg·h/mL in [9]. The outcome with Mus musculus [8], in the data set filed under Mus musculus [12] and in the data set on Mus musculus [15] was Active. The Activity was 45% in the data set with Mus musculus [10], “Non-toxic” in the data set with HepG2 [13] and “Non-toxic” in the data set on HepG2 [19]. The AUC(0-t) in [11] was 0.312 µg·h/mL; in data set [21], 0.0191 µg·h/mL. For the same compound, testing at 30 µM against CYP3A4 [14] gave an inhibition of 40.5%. The remaining at 5 µM in [16] turned out to be 86.3%. Also, in [18], the “inhibition (INH)” value is listed as “Not Active”. Besides, in [20], the clearance came to 9.36 L/h/kg.
Regarding `O=c1cc(-c2ccc(N3CCCC3)cc2)oc2c1ccc1cc[nH]c12`, at 3 µM the inhibition on CYP3A4 [2] was 3.4%. The outcome in the data set with Mus musculus [8] and in the data set filed under Mus musculus [12] was Active. Also, the outcome with Mus musculus [10] and in the data set with Mus musculus [15] was inactive. For the same compound, the Activity entry with HepG2 [13] and in the data set with HepG2 [19] was “Non-toxic” throughout. Moreover, the inhibition at 30 µM against CYP3A4 [14] is 48.1%. Moreover, the remaining at 5 µM in data set [16] was 97%.

One may read the inhibition as the relative decrease from the control value, in per cent. By Tmax is commonly meant the time from dosing to the highest level. By Cmax is commonly meant the highest concentration seen after dosing. The term AUC(0-inf) denotes the area under the concentration-time curve extrapolated to infinity. The AUC(0-t) is the area under the concentration-time curve up to a stated or last time point. For orientation: clearance means the volume of plasma or blood freed of the substance per unit of time.
